Laboratory results as given in ChEMBL document CHEMBL1152551, “Synthesis and pharmacological evaluation of novel 1- and 8-substituted-3-furfuryl xanthines as adenosine receptor antagonists” (Bioorg Med Chem, 2009).

Assays:
[1] = target: T1, Adenosine receptor A1 (Rattus norvegicus) (UniProt P25099); experiment: Displacement of [3H]DPCPX form adenosine A1 receptor in rat cortex membrane at 1 uM; type: cell membranes
T1 sequence (whole entry): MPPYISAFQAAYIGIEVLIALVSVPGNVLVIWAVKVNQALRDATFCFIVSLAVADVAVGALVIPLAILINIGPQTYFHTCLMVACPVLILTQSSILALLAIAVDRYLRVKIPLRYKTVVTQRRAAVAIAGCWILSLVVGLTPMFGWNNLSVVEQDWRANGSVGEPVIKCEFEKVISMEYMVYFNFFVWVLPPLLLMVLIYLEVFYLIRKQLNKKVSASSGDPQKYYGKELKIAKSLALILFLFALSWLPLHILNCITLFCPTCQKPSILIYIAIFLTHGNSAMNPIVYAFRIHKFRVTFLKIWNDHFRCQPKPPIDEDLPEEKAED
Summary of the method: (§1)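 Single concentration of 1 µM tested for displacement of specific radioligand binding, given as percentage displacement. Rat A1 in rat cortex membranes with [3H]DPCPX; human A2B in HEK-293 cells with [3H]DPCPX; human A2A in HeLa cells with [3H]ZM241385; human A3 in HeLa cells with [3H]NECA.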

[2] = target: T2, Adenosine receptor A2b (Homo sapiens) (UniProt P29275); experiment: Displacement of [3H]DPCPX from human adenosine A2B receptor expressed in HEK293 cells at 1 uM; type: cell-based; summary of the method: as §1
T2 sequence (whole entry): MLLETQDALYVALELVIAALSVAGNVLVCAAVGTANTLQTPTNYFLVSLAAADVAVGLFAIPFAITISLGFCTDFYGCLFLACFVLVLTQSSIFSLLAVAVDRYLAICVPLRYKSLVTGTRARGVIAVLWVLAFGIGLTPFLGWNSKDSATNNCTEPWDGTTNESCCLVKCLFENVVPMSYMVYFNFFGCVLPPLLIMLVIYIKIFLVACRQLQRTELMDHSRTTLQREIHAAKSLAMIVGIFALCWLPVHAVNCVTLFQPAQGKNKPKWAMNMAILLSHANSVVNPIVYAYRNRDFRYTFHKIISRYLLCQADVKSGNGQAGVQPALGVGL

Adenosine receptor A2a = Adenosine receptor A2a (Homo sapiens, UniProt P29274); experiment: Displacement of [3H]ZM241385 from human adenosine A2A receptor expressed in HeLa cells at 1 uM by microplate beta scintillation counting; type: cell-based; summary of the method: as §1
[3] = target: T3, Adenosine receptor A3 (Homo sapiens) (UniProt P0DMS8); experiment: Displacement of [3H]NECA from human recombinant adenosine A3 receptor expressed in HeLa cells at 1 uM; type: cell-based; summary of the method: as §1
T3 sequence (whole entry): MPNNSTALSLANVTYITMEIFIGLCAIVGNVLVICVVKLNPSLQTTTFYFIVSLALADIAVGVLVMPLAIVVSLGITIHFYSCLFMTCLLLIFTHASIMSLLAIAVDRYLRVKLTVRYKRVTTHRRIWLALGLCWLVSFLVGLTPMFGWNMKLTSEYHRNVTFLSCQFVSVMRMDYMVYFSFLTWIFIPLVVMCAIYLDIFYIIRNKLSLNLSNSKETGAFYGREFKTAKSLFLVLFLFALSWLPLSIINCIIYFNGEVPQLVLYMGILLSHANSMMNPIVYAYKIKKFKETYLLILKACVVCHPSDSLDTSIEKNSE

Adenosine receptor A2a, sequence (P29274 whole entry): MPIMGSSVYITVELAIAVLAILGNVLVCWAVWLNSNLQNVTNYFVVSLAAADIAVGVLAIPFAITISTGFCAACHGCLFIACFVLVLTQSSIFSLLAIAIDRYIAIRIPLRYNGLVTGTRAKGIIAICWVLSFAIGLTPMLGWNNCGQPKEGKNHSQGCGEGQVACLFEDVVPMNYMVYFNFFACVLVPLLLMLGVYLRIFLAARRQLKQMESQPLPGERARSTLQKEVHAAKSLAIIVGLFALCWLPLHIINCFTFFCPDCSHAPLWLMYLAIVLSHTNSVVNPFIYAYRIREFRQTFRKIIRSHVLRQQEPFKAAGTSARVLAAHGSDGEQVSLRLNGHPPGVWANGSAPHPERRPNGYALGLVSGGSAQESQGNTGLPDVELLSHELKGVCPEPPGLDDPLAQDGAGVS

For `CC[S+]([O-])CCn1c(=O)c2[nH]c(Cc3ccccc3)nc2n(Cc2ccco2)c1=O` (centres undefined), which Activity [1] is on record?
Its Activity is 1%.

And the Activity [2]?
The Activity was 9%.

What about the Activity (Adenosine receptor A2a) of the same molecule?
The Activity was 11%.

What about the Activity [3] of the same molecule?
Its Activity is 26%.
